Bioassay records from PubChem BioAssay.
Hits are enriched below; roughly 3.5% of the tested compounds scored in any of these assays.
RAM network inh – yeast RAM network inhibition | S. cerevisiae dse1pr::URA3 reporter, 5-FOA growth OD615, 2 d; analog-sensitive cbk1-as2 kinase mutant strain | inhibition, % at 50 µM | 1.8% of 190,000 active;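 active = inhibition above a set limit, 3 SD over mean compound inhibition, cut at about 8.4% in these data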;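 also: 0% = DMSO-only wells with no growth and 100% = 10 µM 1-NA-PP1 full growth; inhibition rescues growth on 5-FOA so higher OD means more RAM inhibition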
Yeast lifespan up – yeast lifespan extension; S. cerevisiae growth with nicotinamide, OD615; deaD strain in restrictive glucose medium; inhibition of the nicotinamide effect, % at 10 µM; 0.68% of 130,000 active; AID 775;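 active = inhibition above a set limit, placed 3 SD over the median of all compounds, cut at about 26% in these data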;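 also: 0% = nicotinamide-treated wells and 100% = cells grown without nicotinamide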
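assay system = DeaD-strain S. cerevisiae | measured by = absorbance at 615 nm | probe or stimulus = nicotinamide 1.5 mM | buffer or medium = CSMM-D glucose medium, restrictive | times = 48 h at 30 °C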
HMGR II inh – inhibitors of class II HMG-CoA reductase from Enterococcus faecalis | 0.41% of 190,000 active | inhibition, % at 10 µM | purified E. faecalis HMGR, NADPH absorbance 340 nm kinetic;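 active = inhibition above a set limit, the median over all tested compounds plus 3 SD, cut at about 9.5% in these data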;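 also: enzyme runs in reverse so mevalonate oxidation gives rising NADPH absorbance; 0% = complete reaction with DMSO and 100% = background rate lacking mevalonate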
MT stabilize HCS – stabilizes microtubules in HeLa cells | 0.83% of 200,000 active | % tubulin-high responders, % at 10 µM | HeLa tubulin immunostaining HCS, 24 h; share of cells brighter than vehicle mean+2SD;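 active = plate Z-score above 3 for both tubulin-high and condensed-nucleus cell shares, with cell loss under 80%, at 10 µM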;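 also: anti alpha tubulin signal scored within the nucleus-defined area of each cell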
Yeast growth inh – yeast BB579 growth reduction in restrictive medium. S. cerevisiae BB579 growth, OD615, 48 h. 0.51% of 140,000 active. inhibition, % at 10 µM;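 active = inhibition above a set limit, 3 SD over the mean compound inhibition, cut at about 44% in these data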
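Assay system – yeast BB579 (DeaD) · Dosing – single compound dose of 10 µM, 0.25% DMSO final · Detection – OD615 turbidity measurement · Buffer or medium – CSMM-D restrictive synthetic medium containing dextrose (glucose) · Benchmarks – positive control amphotericin B 10 µg/mL · Incubation – 48 h exposure, 30 °C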
bCat nuc transl – modulators of beta-catenin nuclear translocation; HeLa beta-catenin nuclear translocation, immunofluorescence imaging; nuclear translocation activity, % at 5 µM; 0.3% of 190,000 active;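 active = nuclear translocation activity above 50% at 5 µM, with a well cell count of 50 or more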;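 also: per-cell ratio of nuclear to cytoplasmic median beta-catenin stain intensity; plate controls were DMSO negative control for no effect and GSK-3 inhibitor IX positive control for full effect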
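Test system: HeLa cells, endogenous beta-catenin; Compound: single 5 µM dose plus 0.02–20 µM confirmation series; Times: compound exposure 24 h at 37°C; Signal: fluorescence imaging of beta-catenin antibody stain plus DAPI; Read-out: % activation, nuclear-to-cytoplasmic median beta-catenin signal ratio per cell.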
An asterisk follows results filed as active; x = not tested or not shown.

SMILES | RAM network inh | Yeast lifespan up | HMGR II inh | MT stabilize HCS | Yeast growth inh | bCat nuc transl
COc1ccc(/C(C)=N/NC(=O)C(NC(=O)c2ccccc2)c2n[nH]c(=O)c3ccccc23)c(OC)c1 (stereo not drawn) | x | x | x | x | x | -2.5
CC1CC2=C(C(=O)O1)C(c1ccccc1)Nc1ccccc1N2 (stereo not drawn) | -0.8 | -1.5 | -4.9 | 1.9 | 18.9 | -1.5
CCCn1c(SCC(=O)N2N=C3/C(=C/c4ccc(OC)cc4)CCCC3C2c2ccc(OC)cc2)n[nH]c1=O (stereo not drawn) | 6.5 | 5.1 | -4.3 | 2.2 | -27.4 | -0.8
CC(Sc1nnc2ccccn12)C(=O)Nc1ncc(Cl)cc1Cl (stereo not drawn) | 0.8 | -1.0 | -0.8 | 3.2 | 0.0 | -1.6
O=C(Cn1nnc2ccccc2c1=O)NCC1CCC(C(=O)O)CC1 (stereo not drawn) | x | x | x | x | x | 0.0
O=C(COc1ccc2ccccc2c1)Nc1cccc(C(=O)Nc2ccccc2C(=O)O)c1 | 4.6 | 63.7* | -5.2 | 1.1 | -35.1 | -1.9
CC[n+]1c(/C=C/C=C/N(C(C)=O)c2ccccc2)sc2cc(OC)ccc21 | 1.2 | 13.2 | -4.2 | 73.1* | -39.9 | 164.6*
CC(=O)c1ccc(N2CCN(C(=O)CCCc3nc4ccccc4s3)CC2)cc1 | 9.3* | 2.1 | -2.2 | 2.4 | -34.4 | 0.8
Cc1[nH]c2ccccc2c1C(=O)CSC(=S)N1CCCCC1 | 1.9 | -1.1 | -0.6 | 2.8 | -18.1 | -0.8
Cc1cccc(OCCCOc2cccc3cccnc23)c1C | 0.1 | -28.0 | -11.1 | 1.3 | 72.8* | 0.9
COC(=O)c1cc2ccsc2n1CC(=O)Nc1ccc(N(C)C)cc1 | 1.7 | -15.2 | -0.4 | 3.8 | -28.1 | 2.7
O=C(Cn1cccc1C(=O)c1ccccc1)NCc1cccc(Cl)c1 | 1.2 | x | -2.7 | 2.2 | x | -0.2
CCOc1cc(N2CCOCC2)c(OCC)cc1NC(=O)c1ccc(OCc2c(C)noc2C)c(OC)c1 | 8.7* | 1.8 | -1.6 | 1.8 | -54.4 | 0.2
N/C(Cc1ccc(Cl)cc1)=N\OC(=O)c1cccc2ccccc12 | 1.5 | -11.3 | -2.9 | 39.8 | 99.0* | -1.1
COC(=O)/C(=C1/Oc2ccc(C)cc2S1)C(F)(F)F | 1.3 | 9.9 | 0.8 | 7.4 | -45.4 | 0.4
Cc1cc(C)c2nc(NNC(=O)c3cc(=O)c4ccccc4o3)sc2c1 | 9.5* | x | -1.6 | 3.3 | x | -2.9
Cn1ncc(Cl)c1C(=O)N1CCN(C(=O)c2ccco2)CC1 | 1.7 | x | 3.8 | 6.1 | x | -1.0
CC1CCN(CC(=O)Nc2ccc(N3CCCCCC3)cc2)CC1 | 1.4 | x | -8.2 | 1.4 | x | 0.0
CC(C)Cc1cc(CN2CCC(CO)(Cc3ccccc3)CC2)[nH]n1 | x | x | x | x | x | -0.3
N/N=C(/Cc1nc2ccccc2[nH]1)c1ccc([N+](=O)[O-])cc1 | 0.6 | x | -5.5 | 4.5 | x | -0.3
O=C(NCC(=O)N(c1ccccc1)C(C(=O)NC1CCCCC1)c1cccnc1)c1cccs1 (stereo not drawn) | 3.2 | x | -0.4 | 0.9 | x | 1.6
Cc1cc(C)cc(C(=O)OCC(=O)NCc2cccs2)c1 | 1.5 | 0.3 | -0.3 | 1.9 | -29.4 | -2.0
CCC(C)NC(=O)C1CCN(S(=O)(=O)c2cccc3cccnc23)CC1 (stereo not drawn) | 0.8 | -7.0 | 0.9 | 2.7 | 49.2* | 0.5
CCCCCCn1nc(C(=O)Nc2nc3c(s2)CCCC3)c2ccccc2c1=O | 10.9* | 2.8 | -4.8 | 4.6 | -17.5 | 5.9
Cc1cccc(OCC(=O)NCC(=O)N/N=C/c2c(C)[nH]c3ccccc23)c1 | x | x | x | x | x | -1.0
SMILES | RAM network inh | Yeast lifespan up | HMGR II inh | MT stabilize HCS | Yeast growth inh | bCat nuc transl
Nc1ccc(O)cc1C(=O)OCC(=O)c1ccc(C2CCCCC2)cc1 | 10.2* | 8.4 | -1.3 | 2.4 | -43.6 | 1.0
O=C(c1ccc(COc2ccccc2[N+](=O)[O-])o1)N1CCCCCC1 | 0.0 | -16.1 | 11.6* | 2.3 | -61.2 | -3.6
C=CCN1C(=O)C(Cc2ccc(OCC)cc2)S/C1=N\N=C\c1cccs1 (stereo not drawn) | 9.3* | 29.6* | -0.8 | 4.3 | -43.6 | -0.5
CCOC(=O)c1c(-c2ccc(C)o2)csc1NC(=O)CSc1nnc(C)s1 | 11.0* | -4.9 | -1.5 | 3.0 | -88.9 | -1.9
CC(=O)Nc1nnc(C2=COCCO2)o1 | 2.2 | x | 10.5* | 3.9 | x | -1.4
Cc1ccc(/C=C(\CCC(=O)O)c2nc3ccccc3s2)cc1[N+](=O)[O-] | 10.0* | 3.8 | 0.6 | 5.0 | -38.5 | -1.4
CC(=O)c1sc(C(=O)O)c(-c2ccco2)c1-c1ccco1 | x | x | x | x | x | -3.0
Cc1cc(=O)oc2cc(OCCSc3nnc(-c4ccccc4)o3)ccc12 | 10.7* | -3.1 | -4.1 | 1.7 | -7.3 | -0.8
COC(=O)c1ccc(NC2=C(Cl)C(=O)OC2OC(=O)c2ccccc2)cc1 (stereo not drawn) | 3.8 | x | -3.6 | 4.4 | x | x
CC(=NCCN1CCN(C(C)=C2C(=O)c3ccccc3C2=O)CC1)C1=C(O)CC(C)(C)CC1=O | -0.7 | 30.8* | 3.8 | 2.5 | -41.3 | x
O=C(Cc1cccs1)NCc1ccc(F)cc1 | 1.8 | -8.5 | -4.6 | 2.8 | -14.3 | x
CSc1ccccc1NC(=O)CSCc1ccc(C)cc1 | 3.1 | -12.5 | 2.2 | 30.5* | -15.0 | 6.6
CN(Cc1c(O)ccc2c1oc(=O)c1ccccc12)C1CCCCC1 | -0.8 | 46.2* | -1.6 | 4.8 | -23.3 | -0.8
Cc1cc(NC(=O)COc2ccc(Cl)cc2Cl)n(-c2ccccc2)n1 | 8.6* | -21.7 | -4.0 | 2.5 | -26.4 | 1.5
Cc1c(NS(=O)(=O)c2ccc(S(=O)(=O)c3ccccc3)s2)c(=O)n(-c2ccccc2)n1C | x | x | x | x | x | -0.4
COc1cccc(-c2ccc(-c3noc(-c4ccccc4F)n3)c(OC)n2)c1 | 11.0* | -7.6 | -0.7 | 5.3 | -38.2 | x
CCN(CC)c1ccc(/C=C(\C#N)C(N)=O)cc1 | 0.7 | x | -2.8 | 2.3 | x | 1.5
CCOC(=O)C(=NC(C)CC)NNc1ccc(Br)cc1 (stereo not drawn) | 0.3 | -6.6 | -3.4 | 2.5 | 92.6* | 0.5
NC(=S)N1CCCc2ccccc21 | x | x | x | x | x | -1.1
COc1ccc(-c2cc(C(=O)Nc3cc(S(=O)(=O)N4CCOCC4)ccc3N3CCOCC3)c3ccccc3n2)cc1 | 6.8 | x | 3.7 | 4.4 | x | 2.0
O=C1CCCN2N=C(SCC(=O)N3CCCCC3)SC2=N1 | x | x | x | x | x | 0.8
O=C(O)CC(NC(=O)C(c1ccccc1)c1ccccc1)c1ccc(F)cc1 (stereo not drawn) | 2.3 | x | -1.7 | 5.9 | x | -0.3
CCOC(=O)C(=CNc1ccc(OC)cc1[N+](=O)[O-])C(=O)OCC | x | x | x | x | x | -2.6
COc1ccc(C2C(C#N)=C(N)Oc3c2ccc2cccnc32)cc1OC (stereo not drawn) | 0.9 | x | -1.6 | 16.2* | x | 60.9*
Cc1c(NC2=NC(C)(C)Cc3ccccc32)c(=O)n(-c2ccccc2)n1C | 1.8 | x | 11.4* | 2.1 | -39.1 | -1.9
Cc1cc(-c2ccccc2)n2nc(N)nc2n1 | x | x | x | x | x | -0.1
CCOc1nc(-c2ccccc2)ccc1-c1noc(-c2cccs2)n1 | 10.5* | 0.2 | 0.2 | 2.3 | -2.5 | -1.7
